Measurements from ChEMBL document CHEMBL1811775, “Brominated arginine-derived alkaloids from the red sea sponge Suberea mollis” (J Nat Prod, 2011).
In brackets after ≈: the same amount, converted by molar mass. Activity calls are given as the source filed them. The rule behind the calls is not given here.

Tests used:
Staphylococcus aureus [1] = test: Antibacterial activity against Staphylococcus aureus ATCC 6538P after 24 hrs by agar diffusion method; type: functional
Outline: (§1)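 Agar cup diffusion against the listed ATCC strains. Each compound was dissolved at 1 mg/mL in DMF, and 100 μL was placed in each cup. Plates were incubated at 37 C for 24 h, and the inhibition zone diameters were measured in mm.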

Pseudomonas aeruginosa [2] = test: Antibacterial activity against Pseudomonas aeruginosa ATCC 9027 after 24 hrs by agar diffusion method; type: functional, organism-based; outline: as §1
Candida albicans [3] = test: Antifungal activity against Candida albicans ATCC 2091 after 24 hrs by agar diffusion method; type: functional; outline: as §1
Klebsiella pneumoniae [4] = test: Antibacterial activity against Klebsiella pneumoniae ATCC 10032 after 24 hrs by agar diffusion method; type: functional, organism-based; outline: as §1
Escherichia coli = test: Antibacterial activity against Escherichia coli ATCC 35218 after 24 hrs by agar diffusion method; type: functional; outline: as §1
Staphylococcus aureus [5] = test: Antibacterial activity against Staphylococcus aureus ATCC 6538P at 30 ug/disk after 24 hrs by agar diffusion method; type: functional; details: read-out: IZ
Outline: (§2)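 Reference drugs were tested in the same agar diffusion series at the stated loads: chloramphenicol 30 μg/disk, ciprofloxacin 5 μg/disk, erythromycin 15 μg/disk, and clotrimazole 10 mg/mL (100 μL). Plates were read at 37 C for 24 h, and inhibition zones were recorded in mm.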

Klebsiella pneumoniae [6] = test: Antibacterial activity against Klebsiella pneumoniae ATCC 10032 at 30 ug/disk after 24 hrs by agar diffusion method; type: functional; details: ATCC 10032, 24 h, read-out: IZ; outline: as §2
Pseudomonas aeruginosa [7] = test: Antibacterial activity against Pseudomonas aeruginosa ATCC 9027 at 30 ug/disk after 24 hrs by agar diffusion method; type: functional; details: ATCC 9027, 24 h, read-out: IZ
Outline: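 Agar diffusion against P. aeruginosa ATCC 9027, using reference antibiotic disks at 30 μg/disk. Plates incubated at 37 C for 24 h, and the inhibition zone diameter read in mm.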

Pseudomonas aeruginosa [8] = test: microbe, parasite or virus in culture; details: ATCC 9027, 24 h, read-out: IZ
Candida albicans [9] = test: Antifungal activity against Candida albicans ATCC 2091 at 10 mg/mL after 24 hrs by agar diffusion method; type: functional; details: ATCC 2091, 24 h, read-out: IZ; outline: as §2
HeLa = test: Cytotoxicity against human HeLa cells after 72 hrs by MTT assay; type: functional, cell-based
Outline: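 HeLa cells were plated overnight at 37 C in 5% CO2. Samples were serially diluted 1:4 down the plate, with adriamycin and DMSO as controls. After 72 h, viability was read at 490 nm as MTS reduction to formazan. IC50 (μg/mL) was calculated from the dilution series.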

Staphylococcus aureus [10] = test: Antibacterial activity against Staphylococcus aureus ATCC 6538P at 15 ug/disk after 24 hrs by agar diffusion method; type: functional; details: read-out: IZ; outline: as §2
[11] = test system: Radical scavenging activity; test: Antioxidant activity assessed as DPPH radical scavenging activity after 30 mins by TLC […] assay; type: functional
Outline: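 TLC autographic DPPH assay. Samples at 1 mg/mL in MeOH were spotted at 6 μg each as 4 mm spots, with vitamin E as the positive control. The plate was sprayed with 0.2% (w/v) DPPH in MeOH, and scavenging spots were read 30 min after spraying.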

**Q.** What does the source list for COc1c(Br)cc(/C=C/C(=O)N[C@H](CCCNC(=N)N)C(=O)O)cc1Br?
**A.** Activity (Staphylococcus aureus [1]): inactive; Activity (Pseudomonas aeruginosa [2]): inactive; Activity (Candida albicans [3]): inactive; Activity (Klebsiella pneumoniae [4]): inactive; Activity (Escherichia coli): inactive

**Q.** With COc1ccc(/C=C/C(=O)N[C@H](CCCNC(=N)N)C(=O)O)cc1Br as the molecule, how does the Activity (Staphylococcus aureus [1]) read?
**A.** inactive

**Q.** And the Activity (Pseudomonas aeruginosa [2])?
**A.** inactive

**Q.** And the Activity (Candida albicans [3])?
**A.** inactive

**Q.** And the Activity (Klebsiella pneumoniae [4])?
**A.** inactive

**Q.** What about the Activity (Escherichia coli) of the same molecule?
**A.** inactive

**Q.** COC1=C(Br)[C@H](O)[C@@]2(C=C1Br)CC(C(=O)NCCCCNC(=O)C1=NO[C@]3(C=C(Br)C(OC)=C(Br)[C@@H]3O)C1)=NO2 [AEROTHIONIN] was tested. Which “inhibition zone (IZ)” value (Staphylococcus aureus [1]) did it give?
**A.** 5 mm

**Q.** And the Activity (Candida albicans [3])?
**A.** inactive

**Q.** How did the zone of inhibition at 30 µg/disc (Staphylococcus aureus [5]) turn out when O=C(N[C@H](CO)[C@H](O)c1ccc([N+](=O)[O-])cc1)C(Cl)Cl [CHLORAMPHENICOL] was run?
**A.** 9 mm

**Q.** What about the zone of inhibition at 30 µg/disc (Klebsiella pneumoniae [6]) of the same molecule?
**A.** 10 mm

**Q.** What about the zone of inhibition at 30 µg/disc (Pseudomonas aeruginosa [7]) of the same molecule?
**A.** 7 mm

**Q.** With O=C(O)c1cn(C2CC2)c2cc(N3CCNCC3)c(F)cc2c1=O [CIPROFLOXACIN] as the molecule, how does the zone of inhibition at 5 µg/disc (Pseudomonas aeruginosa [8]) read?
**A.** 8 mm

**Q.** Which zone of inhibition at 10000 µg/mL (Candida albicans [9]) does the source give for Clc1ccccc1C(c1ccccc1)(c1ccccc1)n1ccnc1 [CLOTRIMAZOLE] here?
**A.** 28 mm

**Q.** What does the source list for NC(=O)CC1(O)C=C(Cl)C(=O)C(Cl)=C1 [DICHLOROVERONGIAQUINOL]?
**A.** Activity (Candida albicans [3]): inactive; IC50 (HeLa): 13 µg/mL (≈ 55.1 µM); inhibition zone (IZ) (Escherichia coli): 15 mm

**Q.** For CC[C@H]1OC(=O)[C@H](C)[C@@H](O[C@H]2C[C@@](C)(OC)[C@@H](O)[C@H](C)O2)[C@H](C)[C@@H](O[C@@H]2O[C@H](C)C[C@H](N(C)C)[C@H]2O)[C@](C)(O)C[C@@H](C)C(=O)[C@H](C)[C@@H](O)[C@]1(C)O [ERYTHROMYCIN], which zone of inhibition at 15 µg/disc (Staphylococcus aureus [10]) is on record?
**A.** 8 mm

**Q.** With COC1=C(Br)[C@H](O)[C@@]2(C=C1Br)CC(C(=O)NCCCCNC(=N)N)=NO2 [PUREALDIN L] as the molecule, how does the “inhibition zone (IZ)” value (Staphylococcus aureus [1]) read?
**A.** 5 mm

**Q.** What about the Activity (Candida albicans [3]) of the same molecule?
**A.** inactive

**Q.** With COc1ccc(O)c(CC(N)=O)c1Br [SUBEREAPHENOL] as the molecule, how does the “inhibition zone (IZ)” value (Staphylococcus aureus [1]) read?
**A.** 10 mm

**Q.** What about the “inhibition zone (IZ)” value (Candida albicans [3]) of the same molecule?
**A.** 20 mm

**Q.** What about the IC50 (HeLa) of the same molecule?
**A.** 19 µg/mL (≈ 73.1 µM)

**Q.** And the Activity [11]?
**A.** Active

**Q.** What about the “inhibition zone (IZ)” value (Escherichia coli) of the same molecule?
**A.** 18 mm
